Results reported in publication PMC4512239 (Clinical cancer research : an official journal of the …, 2015).

Legend:
[1] = [14C]-AZD2014 metabolism and excretion after a single dose in rats; assay type: in vivo
[2] = clinical plasma pharmacokinetics; assay type: in vivo, human; settings: for AUC / Cmax / half-life: human, plasma
p-4EBP1 in PBMNCs = experiment: p-4EBP1 in peripheral blood mononuclear cells by flow cytometry; assay type: in vivo, human
p-AKT (S473) in PRP = experiment: p-AKT in platelet-rich plasma by Meso Scale Discovery immunoassay; assay type: in vivo, human
p-4EBP1 = p-4EBP1 immunohistochemistry in pre- and post-treatment tumor biopsies; assay type: in vivo, human; settings: 50 mg BD, post-treatment vs pre-treatment, mean H score
How it was run: (§1)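 Paired tumor biopsies taken before treatment and on days 8-15 of continuous oral twice-daily dosing, in a subset of expansion-cohort patients with advanced solid tumors. Patients fasted (water allowed) 2 h before and 1 h after each dose. Markers were scored by immunohistochemistry on post-treatment versus pre-treatment samples.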

p-AKT = p-AKT immunohistochemistry in pre- and post-treatment tumor biopsies; assay type: in vivo, human; settings: 50 mg BD
How it was run: as §1

SUVmax of tumors = experiment: FDG PET scans at baseline and day 8; assay type: in vivo, human; settings: Part B, 50 mg BD, paired FDG PET scans
advanced solid tumors = experiment: disease response by RECIST 1.1; assay type: in vivo, human; settings: one each with ovarian and endometrial cancer
MCF7 xenograft models = experiment: MCF7 xenograft growth inhibition; assay type: in vivo
m-TORC1/2 = settings: ATP competitive m-TORC1/2 inhibitor; cited from earlier work
[3] = 50 mg, 24 hours (12 hours after the 2nd BD dose)

What does the source list for `CNC(=O)c1cccc(-c2ccc3c(N4CCOC[C@@H]4C)nc(N4CCOC[C@@H]4C)nc3n2)c1` [AZD2014]?
faecal excretion, % of dosed radioactivity [1]: ~85%; urinary excretion, % of dosed radioactivity [1]: approximately 2%; free weekly AUC, average ([2]; 50mg BD solution, converted from total exposure with MW and 5.47% free): 11.05 µM·h; Cmin SS, Gmean ([2]; 50 mg BD, n=27): 169.5 ng/mL; Cmin SS, range ([2]; 50 mg BD, n=27): 0 to 2120 ng/mL; dose proportionality of Geomean exposure (AUC and Cmax) ([2]; 25 to 100 mg): increased greater than proportionally with increasing dose; AUC ([2]; oral, 25 mg, AUC, Gmean, Single dose, N=6): 1640 ng·h/mL; AUC ([2]; oral, 25 mg, AUC, Range, Single dose, N=6): 883 to 2730 ng·h/mL; AUC ([2]; oral, 25 mg, AUCss, Gmean, Steady state, 25 mg BD, N=6): 2980 ng·h/mL; AUC ([2]; oral, 25 mg, AUCss, Range, Steady state, 25 mg BD, N=6): 1000 to 6560 ng·h/mL; Cmax ([2]; oral, 25 mg, Cmax ss, Gmean, Steady state, 25 mg BD, N=6): 747 ng/mL; Cmax ([2]; oral, 25 mg, Cmax ss, Range, Steady state, 25 mg BD, N=6): 227 to 1450 ng/mL; Cmax ([2]; oral, 25 mg, Cmax, Gmean, Single dose, N=6): 435 ng/mL; Cmax ([2]; oral, 25 mg, Cmax, Range, Single dose, N=6): 221 to 681 ng/mL; half-life ([2]; oral, 25 mg, t½, Mean, Single dose, N=6): 2.96 h; half-life ([2]; oral, 25 mg, t½, Range, Single dose, N=6): 0.88 to 6.71 h; half-life ([2]; oral, 25 mg, t½, ss, Mean, Steady state, 25 mg BD, N=6): 2.89 h; half-life ([2]; oral, 25 mg, t½, ss, Range, Steady state, 25 mg BD, N=6): 1.34 to 4.06 h; AUC ([2]; oral, 50 mg, AUC, Gmean, Single dose, N=27): 4020 ng·h/mL; AUC ([2]; oral, 50 mg, AUC, Range, Single dose, N=27): 453 to 12600 ng·h/mL; AUC ([2]; oral, 50 mg, AUCss, Gmean, Steady state, 50 mg BD, N=37): 6690 ng·h/mL; AUC ([2]; oral, 50 mg, AUCss, Range, Steady state, 50 mg BD, N=37): 1280 to 47800 ng·h/mL; Cmax ([2]; oral, 50 mg, Cmax ss, Gmean, Steady state, 50 mg BD, N=37): 1660 ng/mL; Cmax ([2]; oral, 50 mg, Cmax ss, Range, Steady state, 50 mg BD, N=37): 657 to 6410 ng/mL; Cmax ([2]; oral, 50 mg, Cmax, Gmean, Single dose, N=27): 1150 ng/mL; Cmax ([2]; oral, 50 mg, Cmax, Range, Single dose, N=27): 234 to 2840 ng/mL; half-life ([2]; oral, 50 mg, t½, Mean, Single dose, N=27): 2.48 h; half-life ([2]; oral, 50 mg, t½, Range, Single dose, N=27): 0.9 to 8.04 h; half-life ([2]; oral, 50 mg, t½, ss, Mean, Steady state, 50 mg BD, N=37): 3.01 h; half-life ([2]; oral, 50 mg, t½, ss, Range, Steady state, 50 mg BD, N=37): 1.18 to 4.8 h; AUC ([2]; oral, 70 mg, AUC, Gmean, Single dose, N=5): 8970 ng·h/mL; AUC ([2]; oral, 70 mg, AUC, Range, Single dose, N=5): 6010 to 14200 ng·h/mL; AUC ([2]; oral, 70 mg, AUCss, Range, Steady state, 70 mg BD, N=2): 7500 to 22500 ng·h/mL; Cmax ([2]; oral, 70 mg, Cmax ss, Range, Steady state, 70 mg BD, N=2): 1500 to 3870 ng/mL; Cmax ([2]; oral, 70 mg, Cmax, Gmean, Single dose, N=5): 2380 ng/mL; Cmax ([2]; oral, 70 mg, Cmax, Range, Single dose, N=5): 1440 to 3690 ng/mL; half-life ([2]; oral, 70 mg, t½, Mean, Single dose, N=5): 3.11 h; half-life ([2]; oral, 70 mg, t½, Range, Single dose, N=5): 1.35 to 5.98 h; half-life ([2]; oral, 70 mg, t½, ss, Range, Steady state, 70 mg BD, N=2): 3.63 to 4.23 h; AUC ([2]; oral, 100 mg, AUC, Gmean, Single dose, N=4): 9670 ng·h/mL; AUC ([2]; oral, 100 mg, AUC, Range, Single dose, N=4): 4770 to 16100 ng·h/mL; Cmax ([2]; oral, 100 mg, Cmax, Gmean, Single dose, N=4): 2790 ng/mL; Cmax ([2]; oral, 100 mg, Cmax, Range, Single dose, N=4): 1410 to 5050 ng/mL; half-life ([2]; oral, 100 mg, t½, Mean, Single dose, N=4): 3.23 h; half-life ([2]; oral, 100 mg, t½, Range, Single dose, N=4): 0.82 to 6.49 h; half-life ([2]; po, terminal elimination half-life, patients): ~3 h; mean % change from baseline in p-4EBP1 (p-4EBP1 in PBMNCs; [3]): −21%; mean % change from baseline in p-4EBP1 (p-4EBP1 in PBMNCs; single 50 mg dose, 6-8 hours): ~−41%; mean % change from baseline in p-AKT (p-AKT (S473) in PRP; [3]): −2%; mean % change from baseline in p-AKT (p-AKT (S473) in PRP; single 50 mg dose, 6-8 hours): −37%; mean % change from baseline in p-AKT (p-AKT (S473) in PRP; single 50 mg dose, 2 hours): −62%; paired biopsy samples with a reduction of p-4EBP1 levels (p-4EBP1): 3/7; induction of phosphorylation of AKT in post-treatment biopsies (p-AKT): no instances of induction of phosphorylation of AKT were seen; paired biopsy samples with a reduction of p-AKT levels (p-AKT; post-treatment vs pre-treatment, mean H score): 3/4; patients attaining a partial response (30% reduction in SUVmax) (SUVmax of tumors): 3/11; patients with a reduction of SUVmax (SUVmax of tumors): 8/11; patients with prolonged stable disease on treatment for more than one year (advanced solid tumors): two patients; total growth inhibition (TGI) (MCF7 xenograft models; 4500 nM.h free weekly AUC): > 70%; total growth inhibition (TGI) (MCF7 xenograft models; 17000 nM.h free weekly AUC): ≥ 100%; IC50 (m-TORC1/2): 2.81 nM
